{"source": "ChEMBL document CHEMBL3763151", "about": "“Antinociceptive Grayanoids from the Roots of Rhododendron molle” (J Nat Prod, 2015)", "key": {"[1]": {"system": "Mus musculus", "test": "Antinociceptive activity in Kunming mouse model of acute pain assessed as inhibition of acetic acid-induced writhes at 5 mg/kg, ip administered 30 mins prior to acetic acid challenge measured for 30 mins", "format": "functional, organism-based", "outline": "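Acute-pain model in mice: compounds given ip, and writhing counted against vehicle-injected mice.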"}, "[2]": {"system": "Mus musculus", "test": "Antinociceptive activity in Kunming mouse model of STZ-induced diabetic neuropathy pain assessed as increase in paw withdrawal mechanical threshold at 50 mg/kg, po", "format": "functional, organism-based", "outline": "(§1)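 Streptozotocin-diabetic mice with mechanical hyperalgesia were dosed orally (n = 8), with vehicle and gabapentin groups for comparison. Data are mean ± SEM. Significance vs vehicle by one-way ANOVA followed by Bonferroni test.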"}, "[3]": {"system": "Mus musculus", "test": "Antinociceptive activity in Kunming mouse model of acute pain assessed as inhibition of acetic acid-induced writhes at 0.08 mg/kg, ip administered 30 mins prior to acetic acid challenge measured for 30 mins relative to control", "format": "functional", "outline": "(§2)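 Acetic acid-induced writhing in mice after ip dosing, with a vehicle-injected group for comparison. Reported as mean ± SEM of 12 mice per group. Significance vs vehicle by one-way ANOVA followed by Bonferroni test.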"}, "[4]": {"system": "Mus musculus", "test": "Antinociceptive activity in ip dosed Kunming mouse model of acute pain assessed as inhibition of acetic acid-induced writhes administered 30 mins prior to acetic acid challenge measured for 30 mins", "format": "functional", "details": "for ED50: read-out: ID50 (the source's name)", "outline": "as §2"}, "[5]": {"system": "Mus musculus", "test": "Antinociceptive activity in Kunming mouse model of acute pain assessed as inhibition of acetic acid-induced writhes at 0.8 mg/kg, ip administered 30 mins prior to acetic acid challenge measured for 30 mins in presence of nonselective opioid antagonist naloxone", "format": "functional, organism-based"}, "[6]": {"system": "Mus musculus", "test": "Antinociceptive activity in Kunming mouse model of formalin-induced pain assessed as reduction of time spent in licking in phase 1 at 2 mg/kg, ip administered 30 mins before formalin injection measured for 5 mins", "format": "functional, organism-based", "outline": "(§3)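 Formalin test scored in phase I and phase II after ip dosing, against a vehicle group (n = 10). Control drugs used: morphine and ibuprofen. Data are mean ± SEM. Significance vs vehicle by one-way ANOVA followed by Bonferroni test.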"}, "[7]": {"system": "Mus musculus", "test": "Antinociceptive activity in Kunming mouse model of formalin-induced pain assessed as reduction of time spent in licking in phase 2 at 2 mg/kg, ip administered 30 mins before formalin injection measured after 15 mins up to 30 mins", "format": "functional, organism-based", "outline": "as §3"}, "[8]": {"system": "Mus musculus", "test": "Antinociceptive activity in Kunming mouse model of STZ-induced diabetic neuropathy pain assessed as increase in paw withdrawal mechanical threshold at 0.2 to 0.4 mg/kg, po relative to gabapentin", "format": "functional", "outline": "as §1"}, "[9]": {"system": "Mus musculus", "test": "Antinociceptive activity in Kunming mouse assessed as increase in licking latency time at 0.02 to 0.08 mg/kg, ip by hot plate test", "format": "functional, organism-based"}, "[10]": {"system": "Mus musculus", "test": "Antinociceptive activity in Kunming mouse model of acute pain assessed as inhibition of acetic acid-induced writhes at 0.08 mg/kg, ip administered 30 mins prior to acetic acid challenge measured for 30 mins in presence of nonselective opioid antagonist naloxone", "format": "functional, organism-based"}, "[11]": {"system": "Mus musculus", "test": "Toxicity in ip dosed Kunming mouse by Karber's method", "format": "organism-based", "details": "in vivo"}, "[12]": {"system": "Mus musculus", "test": "Antinociceptive activity in ip dosed Kunming mouse model of formalin-induced pain assessed as reduction of time spent in licking in phase 1 administered 30 mins before formalin injection measured for 5 mins", "format": "functional, organism-based", "outline": "as §3"}, "[13]": {"system": "Mus musculus", "test": "Antinociceptive activity in ip dosed Kunming mouse model of formalin-induced pain assessed as reduction of time spent in licking in phase 2 administered 30 mins before formalin injection measured for 15 to 30 mins", "format": "functional, organism-based", "outline": "as §3"}, "[14]": {"system": "Mus musculus", "test": "Antinociceptive activity in po dosed Kunming mouse model of STZ-induced diabetic neuropathy pain assessed as complete reversal of mechanical hyperalgesia", "format": "functional, organism-based", "outline": "as §1"}, "[15]": {"test": "Selectivity index, ratio of LD50 for toxicity in Kunming mouse to ID50 for antinociceptive activity in Kunming mouse model of acute pain", "format": "organism-based", "details": "in vivo, read-out: Selectivity Index"}, "[16]": {"system": "Mus musculus", "test": "Antinociceptive activity in Kunming mouse assessed as increase in licking latency time at 0.08 mg/kg, ip by hot plate test", "format": "functional, organism-based"}, "[17]": {"system": "Mus musculus", "test": "Antinociceptive activity in Kunming mouse model of formalin-induced pain assessed as reduction of time spent in licking in phase 1 at 60 mg/kg, ip administered 30 mins before formalin injection measured for 5 mins", "format": "functional, organism-based", "outline": "(§4)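 Formalin test in mice with phases I and II scored separately. Compounds given ip, n = 10 per group. Data are mean ± SEM, compared with the vehicle group by one-way ANOVA followed by the Bonferroni test.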"}, "[18]": {"system": "Mus musculus", "test": "Antinociceptive activity in Kunming mouse model of formalin-induced pain assessed as reduction of time spent in licking in phase 2 at 60 mg/kg, ip administered 30 mins before formalin injection measured after 15 mins up to 30 mins", "format": "functional, organism-based", "outline": "as §4"}}, "note": "Activity calls are given as the source filed them.", "data": [{"smiles": "CC1(C)[C@@H](O)[C@@H](O)[C@@H]2[C@@](C)(O)[C@@H]3CC[C@@H]4[C@@H](O)[C@@]3(C[C@@H](O)[C@@]21O)C[C@@]4(C)O", "values": [{"measurement": "inhibition", "setting": "[1]", "value": "Active"}]}, {"smiles": "CC1(C)[C@@H](O[C@@H]2O[C@H](CO)[C@@H](O)[C@H](O)[C@H]2O)[C@@H](O)[C@H]2[C@](C)(O)[C@@H]3CC[C@@H]4[C@@H](O)[C@@]3(C[C@@H](O)[C@@]21O)C[C@@]4(C)O", "values": [{"measurement": "inhibition", "setting": "[1]", "value": "inactive"}]}, {"smiles": "C=C1[C@@H]2[C@@H](O)[C@H](O)C(C)(C)[C@@]2(O)[C@H](O)C[C@]23C[C@@](C)(O)[C@H](CC[C@@H]12)[C@H]3O", "values": [{"measurement": "inhibition", "setting": "[1]", "value": "inactive"}]}, {"smiles": "NCC1(CC(=O)O)CCCCC1", "values": [{"measurement": "Activity", "setting": "[2]", "value": "Active"}]}, {"smiles": "CC1(C)[C@@H](O[C@@H]2O[C@H](CO)[C@@H](O)[C@H](O)[C@H]2O)[C@H](O)[C@H]2[C@](C)(O)[C@@H]3CC[C@@H]4[C@@H](O)[C@@]3(C[C@@H](O)[C@@]21O)C[C@@]4(C)O", "values": [{"measurement": "inhibition", "setting": "[1]", "value": "Active"}]}, {"smiles": "CC1(C)[C@H]2O[C@H]2[C@H]2[C@](C)(O)[C@@H]3C[C@@H](O)[C@@H]4[C@@H](O)[C@@]3(C[C@@H](O)[C@@]21O)C[C@@]4(C)O", "values": [{"measurement": "inhibition", "setting": "[1]", "value": "Active"}]}, {"smiles": "C=C1C[C@@]23C[C@@H](O)[C@@]4(O)[C@H](C(=C)[C@@H]2CC[C@@H]1[C@H]3O)[C@@H](O)[C@H](O)C4(C)C", "values": [{"measurement": "inhibition", "setting": "[1]", "value": "inactive"}]}, {"smiles": "CC1(C)[C@@H](O)C[C@H]2[C@](C)(O)[C@@H]3CC[C@@H]4[C@@H](O)[C@@]3(C[C@@H](O)[C@@]21O)C[C@@]4(C)O", "note": "[GRAYANOTOXIN III]", "values": [{"measurement": "inhibition in vivo at 0.08 mg/kg", "setting": "[3]", "value": 55.6, "unit": "%"}]}, {"smiles": "C=C1[C@@H]2[C@H](O)[C@H](O[C@@H]3O[C@H](CO)[C@@H](O)[C@H](O)[C@H]3O)C(C)(C)[C@@]2(O)[C@H](O)C[C@]23C[C@@](C)(O)[C@H](CC[C@@H]12)[C@H]3O", "values": [{"measurement": "inhibition", "setting": "[1]", "value": "inactive"}]}, {"smiles": "C=C1[C@@H]2[C@@H](O)[C@H](O[C@@H]3O[C@H](CO)[C@@H](O)[C@H](O)[C@H]3O)C(C)(C)[C@@]2(O)[C@H](O)C[C@]23C[C@@](C)(O)[C@H](CC[C@@H]12)[C@H]3O", "values": [{"measurement": "inhibition", "setting": "[1]", "value": "inactive"}]}, {"smiles": "CC1=C2CC[C@@H]3[C@@H](O)[C@@]2(C[C@@H](O)[C@@]2(O)[C@H]1[C@@H](O)[C@H](O)C2(C)C)C[C@@]3(C)O", "values": [{"measurement": "inhibition", "setting": "[1]", "value": "inactive"}]}, {"smiles": "C=C1[C@@H]2CC[C@@H]3C[C@@]2(C[C@@H](O)[C@@]2(O)[C@@H]1[C@H](O)[C@H](O)C2(C)C)C[C@@]3(C)O", "values": [{"measurement": "inhibition", "setting": "[1]", "value": "Active"}]}, {"smiles": "CN1CC[C@]23c4c5ccc(O)c4O[C@H]2[C@@H](O)C=C[C@H]3[C@H]1C5", "note": "[MORPHINE]", "values": [{"measurement": "ED50", "setting": "[4]", "value": 0.343, "unit": "mg/kg"}, {"measurement": "inhibition", "setting": "[5]", "value": "inactive"}, {"measurement": "Activity", "setting": "[6]", "value": "Active"}, {"measurement": "Activity", "setting": "[7]", "value": "Active"}]}, {"smiles": "CC1(C)[C@@H](O)[C@H](O)[C@H]2[C@](C)(O)[C@@H]3CC[C@@H]4[C@@H](O)[C@@]3(C[C@@H](O)[C@@]21O)C[C@@]4(C)O", "values": [{"measurement": "fold change (FC)", "setting": "[8]", "value": 100}, {"measurement": "inhibition in vivo at 0.08 mg/kg", "setting": "[3]", "value": 64.2, "unit": "%"}, {"measurement": "inhibition", "setting": "[4]", "value": "Dose-dependent effect"}, {"measurement": "ED50", "setting": "[4]", "value": 0.0727, "unit": "mg/kg"}, {"measurement": "Activity", "setting": "[9]", "value": "inactive"}, {"measurement": "inhibition", "setting": "[10]", "value": "Active"}, {"measurement": "LD50", "setting": "[11]", "value": 1791, "unit": "µg/kg"}, {"measurement": "Activity", "setting": "[12]", "value": "Dose-dependent effect"}, {"measurement": "Activity", "setting": "[13]", "value": "Dose-dependent effect"}, {"measurement": "Activity", "setting": "[14]", "value": "Dose-dependent effect"}, {"measurement": "selectivity ratio", "setting": "[15]", "value": 24.6}]}, {"smiles": "C=C1[C@@H]2[C@H](O)[C@H](O)C(C)(C)[C@@]2(O)[C@H](O)C[C@]23C=C(C)[C@H](CC[C@@H]12)[C@H]3O", "values": [{"measurement": "inhibition", "setting": "[1]", "value": "inactive"}]}, {"smiles": "CC1(C)[C@H]2O[C@H]2[C@H]2[C@](C)(O)[C@@H]3CC[C@@H]4[C@@H](O)[C@@]3(C[C@@H](O)[C@@]21O)C[C@@]4(C)O", "values": [{"measurement": "fold change (FC)", "setting": "[8]", "value": 100}, {"measurement": "Activity", "setting": "[16]", "value": "Active"}, {"measurement": "inhibition in vivo at 0.08 mg/kg", "setting": "[3]", "value": 73.7, "unit": "%"}, {"measurement": "inhibition", "setting": "[4]", "value": "Dose-dependent effect"}, {"measurement": "ED50", "setting": "[4]", "value": 0.0469, "unit": "mg/kg"}, {"measurement": "inhibition", "setting": "[10]", "value": "Active"}, {"measurement": "LD50", "setting": "[11]", "value": 271, "unit": "µg/kg"}, {"measurement": "Activity", "setting": "[12]", "value": "Dose-dependent effect"}, {"measurement": "Activity", "setting": "[13]", "value": "Dose-dependent effect"}, {"measurement": "Activity", "setting": "[14]", "value": "Dose-dependent effect"}, {"measurement": "selectivity ratio", "setting": "[15]", "value": 5.8}]}, {"smiles": "CC1(C)[C@@H](O[C@@H]2O[C@H](CO)[C@@H](O)[C@H](O)[C@H]2O)[C@@H](O)[C@@H]2[C@@](C)(O)[C@@H]3CC[C@@H]4C[C@@]3(C[C@@H](O)[C@@]21O)C[C@@]4(C)O", "values": [{"measurement": "inhibition", "setting": "[1]", "value": "Active"}]}, {"smiles": "CC(C)Cc1ccc(C(C)C(=O)O)cc1", "note": "(stereo not drawn)", "values": [{"measurement": "Activity", "setting": "[17]", "value": "inactive"}, {"measurement": "Activity", "setting": "[18]", "value": "Active"}]}, {"smiles": "C=C1[C@@H]2CC[C@@H]3[C@@H](O)[C@@]2(C[C@@H](O)[C@@]2(O)[C@H]1C[C@H](O)C2(C)C)C[C@@]3(C)O", "values": [{"measurement": "inhibition", "setting": "[1]", "value": "Active"}]}]}
